# From ChEMBL document CHEMBL4152188, “Design, synthesis and biological evaluation of C(4) substituted monobactams as antibacterial agents against multidrug-resistant Gram-negative bacteria” (Eur J Med Chem, 2018)
# Legend:
# Format in all cases: functional
# [1] = system: Escherichia coli; assay: Antibacterial activity against extended-spectrum beta-lactamase producing Escherichia coli isolate 212648 after 18 hrs by CLSI broth microdilution method; settings: isolate 212648, 18 h
# [2] = system: Escherichia coli; assay: Selectivity index, ratio of MIC for against extended-spectrum beta-lactamase producing Escherichia coli isolate 208687 to MIC for extended-spectrum beta-lactamase producing Escherichia coli isolate 208687 in presence of BPL
# [3] = system: Escherichia coli; assay: Antibacterial activity against Escherichia coli isolate 210737 after 18 hrs by CLSI broth microdilution method; settings: isolate 210737, 18 h
# [4] = system: Escherichia coli; assay: Antibacterial activity against extended-spectrum beta-lactamase producing Escherichia coli isolate 208687 after 18 hrs by CLSI broth microdilution method; settings: isolate 208687, 18 h
# [5] = system: Escherichia coli; assay: Antibacterial activity against extended-spectrum beta-lactamase producing Escherichia coli isolate 208687 after 18 hrs in presence of BPL by CLSI broth microdilution method; settings: isolate 208687, 18 h
# Outline: (§1)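 CLSI broth microdilution against clinical isolates (ESBL E. coli, KPC-2 MDR K. pneumoniae, IMP-4 MDR P. aeruginosa; five per species). Iron limitation: Mueller-Hinton broth supplemented with 16 mg/liter 2,2'-bipyridyl to complex iron and induce iron uptake systems. Read-out: MIC.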
# [6] = system: Escherichia coli; assay: Antibacterial activity against Escherichia coli isolate 210737 after 18 hrs in presence of BPL by CLSI broth microdilution method; settings: isolate 210737, 18 h; outline: as §1
# [7] = system: Escherichia coli; assay: Selectivity index, ratio of MIC for against Escherichia coli isolate 210737 to MIC for Escherichia coli isolate 210737 in presence of BPL
# [8] = system: Escherichia coli; assay: Antibacterial activity against extended-spectrum beta-lactamase producing Escherichia coli isolate 212648 after 18 hrs in presence of BPL by CLSI broth microdilution method; settings: isolate 212648, 18 h; outline: as §1
# [9] = system: Escherichia coli; assay: Selectivity index, ratio of MIC for against extended-spectrum beta-lactamase producing Escherichia coli isolate 212648 to MIC for extended-spectrum beta-lactamase producing Escherichia coli isolate 212648 in presence of BPL
# [10] = system: Escherichia coli; assay: Antibacterial activity against extended-spectrum beta-lactamase producing Escherichia coli isolate 209285 after 18 hrs by CLSI broth microdilution method; settings: isolate 209285, 18 h
# [11] = system: Escherichia coli; assay: Antibacterial activity against extended-spectrum beta-lactamase producing Escherichia coli isolate 209285 after 18 hrs in presence of BPL by CLSI broth microdilution method; settings: isolate 209285, 18 h; outline: as §1
# [12] = system: Escherichia coli; assay: Selectivity index, ratio of MIC for against extended-spectrum beta-lactamase producing Escherichia coli isolate 209285 to MIC for extended-spectrum beta-lactamase producing Escherichia coli isolate 209285 in presence of BPL
# [13] = system: Escherichia coli; assay: Antibacterial activity against extended-spectrum beta-lactamase producing Escherichia coli isolate 106342 after 18 hrs by CLSI broth microdilution method; settings: isolate 106342, 18 h
# [14] = system: Escherichia coli; assay: Antibacterial activity against extended-spectrum beta-lactamase producing Escherichia coli isolate 106342 after 18 hrs in presence of BPL by CLSI broth microdilution method; settings: isolate 106342, 18 h; outline: as §1
# [15] = system: Escherichia coli; assay: Selectivity index, ratio of MIC for against extended-spectrum beta-lactamase producing Escherichia coli isolate 106342 to MIC for extended-spectrum beta-lactamase producing Escherichia coli isolate 106342 in presence of BPL
# [16] = system: Klebsiella pneumoniae; assay: Antibacterial activity against KPC-2 producing Klebsiella pneumoniae isolate 212423 after 18 hrs by CLSI broth microdilution method; settings: isolate 212423, 18 h
# [17] = system: Klebsiella pneumoniae; assay: Antibacterial activity against KPC-2 producing Klebsiella pneumoniae isolate 212423 after 18 hrs in presence of BPL by CLSI broth microdilution method; settings: isolate 212423, 18 h; outline: as §1
# [18] = system: Klebsiella pneumoniae; assay: Selectivity index, ratio of MIC for against KPC-2 producing Klebsiella pneumoniae isolate 212423 to MIC for against KPC-2 producing Klebsiella pneumoniae isolate 212423 in presence of BPL
# [19] = system: Klebsiella pneumoniae; assay: Antibacterial activity against KPC-2 producing Klebsiella pneumoniae isolate 209632 after 18 hrs by CLSI broth microdilution method; settings: isolate 209632, 18 h
# [20] = system: Klebsiella pneumoniae; assay: Antibacterial activity against KPC-2 producing Klebsiella pneumoniae isolate 209632 after 18 hrs in presence of BPL by CLSI broth microdilution method; settings: isolate 209632, 18 h; outline: as §1
# [21] = system: Klebsiella pneumoniae; assay: Selectivity index, ratio of MIC for against KPC-2 producing Klebsiella pneumoniae isolate 209632 to MIC for against KPC-2 producing Klebsiella pneumoniae isolate 209632 in presence of BPL
# [22] = system: Klebsiella pneumoniae; assay: Antibacterial activity against KPC-2 producing Klebsiella pneumoniae isolate 209735 after 18 hrs by CLSI broth microdilution method; settings: isolate 209735, 18 h
# [23] = system: Klebsiella pneumoniae; assay: Antibacterial activity against KPC-2 producing Klebsiella pneumoniae isolate 209735 after 18 hrs in presence of BPL by CLSI broth microdilution method; settings: isolate 209735, 18 h; outline: as §1
# [24] = system: Klebsiella pneumoniae; assay: Selectivity index, ratio of MIC for against KPC-2 producing Klebsiella pneumoniae isolate 209735 to MIC for against KPC-2 producing Klebsiella pneumoniae isolate 209735 in presence of BPL
# [25] = system: Klebsiella pneumoniae; assay: Antibacterial activity against KPC-2 producing Klebsiella pneumoniae isolate 212232 after 18 hrs by CLSI broth microdilution method; settings: isolate 212232, 18 h
# [26] = system: Klebsiella pneumoniae; assay: Antibacterial activity against KPC-2 producing Klebsiella pneumoniae isolate 212232 after 18 hrs in presence of BPL by CLSI broth microdilution method; settings: isolate 212232, 18 h; outline: as §1
# [27] = system: Klebsiella pneumoniae; assay: Selectivity index, ratio of MIC for against KPC-2 producing Klebsiella pneumoniae isolate 212232 to MIC for against KPC-2 producing Klebsiella pneumoniae isolate 212232 in presence of BPL
# [28] = system: Klebsiella pneumoniae; assay: Antibacterial activity against KPC-2 producing Klebsiella pneumoniae isolate 212229 after 18 hrs by CLSI broth microdilution method; settings: isolate 212229, 18 h
# [29] = system: Klebsiella pneumoniae; assay: Antibacterial activity against KPC-2 producing Klebsiella pneumoniae isolate 212229 after 18 hrs in presence of BPL by CLSI broth microdilution method; settings: isolate 212229, 18 h; outline: as §1
# [30] = system: Klebsiella pneumoniae; assay: Selectivity index, ratio of MIC for against KPC-2 producing Klebsiella pneumoniae isolate 212229 to MIC for against KPC-2 producing Klebsiella pneumoniae isolate 212229 in presence of BPL
# [31] = system: Pseudomonas aeruginosa; assay: Antibacterial activity against IMP-4 producing Pseudomonas aeruginosa isolate 212886 after 18 hrs by CLSI broth microdilution method; settings: isolate 212886, 18 h
# [32] = system: Pseudomonas aeruginosa; assay: Antibacterial activity against IMP-4 producing Pseudomonas aeruginosa isolate 212886 after 18 hrs in presence of BPL by CLSI broth microdilution method; settings: isolate 212886, 18 h; outline: as §1
# [33] = system: Pseudomonas aeruginosa; assay: Selectivity index, ratio of MIC for against IMP-4 producing Pseudomonas aeruginosa isolate 212886 to MIC for against IMP-4 producing Pseudomonas aeruginosa isolate 212886 in presence of BPL
# [34] = system: Pseudomonas aeruginosa; assay: Antibacterial activity against IMP-4 producing Pseudomonas aeruginosa isolate 209471 after 18 hrs by CLSI broth microdilution method; settings: isolate 209471, 18 h
# [35] = system: Pseudomonas aeruginosa; assay: Antibacterial activity against IMP-4 producing Pseudomonas aeruginosa isolate 209471 after 18 hrs in presence of BPL by CLSI broth microdilution method; settings: isolate 209471, 18 h; outline: as §1
# [36] = system: Pseudomonas aeruginosa; assay: Selectivity index, ratio of MIC for against IMP-4 producing Pseudomonas aeruginosa isolate 209471 to MIC for against IMP-4 producing Pseudomonas aeruginosa isolate 209471 in presence of BPL
# [37] = system: Pseudomonas aeruginosa; assay: Antibacterial activity against IMP-4 producing Pseudomonas aeruginosa isolate 208247 after 18 hrs by CLSI broth microdilution method; settings: isolate 208247, 18 h
# [38] = system: Pseudomonas aeruginosa; assay: Antibacterial activity against IMP-4 producing Pseudomonas aeruginosa isolate 208247 after 18 hrs in presence of BPL by CLSI broth microdilution method; settings: isolate 208247, 18 h; outline: as §1
# [39] = system: Pseudomonas aeruginosa; assay: Selectivity index, ratio of MIC for against IMP-4 producing Pseudomonas aeruginosa isolate 208247 to MIC for against IMP-4 producing Pseudomonas aeruginosa isolate 208247 in presence of BPL
# [40] = system: Pseudomonas aeruginosa; assay: Antibacterial activity against IMP-4 producing Pseudomonas aeruginosa isolate 209321 after 18 hrs by CLSI broth microdilution method; settings: isolate 209321, 18 h
# [41] = system: Pseudomonas aeruginosa; assay: Antibacterial activity against IMP-4 producing Pseudomonas aeruginosa isolate 209321 after 18 hrs in presence of BPL by CLSI broth microdilution method; settings: isolate 209321, 18 h; outline: as §1
# [42] = system: Pseudomonas aeruginosa; assay: Antibacterial activity against IMP-4 producing Pseudomonas aeruginosa isolate 207272 after 18 hrs by CLSI broth microdilution method; settings: isolate 207272, 18 h
# [43] = system: Pseudomonas aeruginosa; assay: Antibacterial activity against IMP-4 producing Pseudomonas aeruginosa isolate 207272 after 18 hrs in presence of BPL by CLSI broth microdilution method; settings: isolate 207272, 18 h; outline: as §1
# [44] = system: Pseudomonas aeruginosa; assay: Selectivity index, ratio of MIC for against IMP-4 producing Pseudomonas aeruginosa isolate 207272 to MIC for against IMP-4 producing Pseudomonas aeruginosa isolate 207272 in presence of BPL
# [45] = system: Pseudomonas aeruginosa; assay: Selectivity index, ratio of MIC for against IMP-4 producing Pseudomonas aeruginosa isolate 209321 to MIC for against IMP-4 producing Pseudomonas aeruginosa isolate 209321 in presence of BPL
smiles,measurement,setting,value
CC(C)C(O/N=C(\C(=O)N[C@@H]1C(=O)N(S(=O)(=O)O)[C@@H]1CSc1nc(=O)c(O)nn1C)c1csc(N)n1)c1cc(=O)c(O)cn1O (stereo not given in full),MIC,[1],4 µg/mL
same,Selectivity Index,[2],4
same,MIC,[3],2 µg/mL
same,MIC,[4],4 µg/mL
same,MIC,[5],1 µg/mL
same,MIC,[6],1 µg/mL
same,Selectivity Index,[7],2
same,MIC,[8],1 µg/mL
same,Selectivity Index,[9],4
same,MIC,[10],4 µg/mL
same,MIC,[11],4 µg/mL
same,Selectivity Index,[12],1
same,MIC,[13],4 µg/mL
same,MIC,[14],2 µg/mL
same,Selectivity Index,[15],2
same,MIC,[16],4 µg/mL
same,MIC,[17],2 µg/mL
same,Selectivity Index,[18],2
same,MIC,[19],2 µg/mL
same,MIC,[20],1 µg/mL
same,Selectivity Index,[21],2
same,MIC,[22],4 µg/mL
same,MIC,[23],2 µg/mL
same,Selectivity Index,[24],2
same,MIC,[25],2 µg/mL
same,MIC,[26],0.25 µg/mL
same,Selectivity Index,[27],8
same,MIC,[28],4 µg/mL
same,MIC,[29],1 µg/mL
same,Selectivity Index,[30],4
same,MIC,[31],> 64 µg/mL
same,MIC,[32],32 µg/mL
same,Selectivity Index,[33],>2
same,MIC,[34],64 µg/mL
same,MIC,[35],64 µg/mL
same,Selectivity Index,[36],1
same,MIC,[37],64 µg/mL
same,MIC,[38],64 µg/mL
same,Selectivity Index,[39],1
same,MIC,[40],> 64 µg/mL
same,MIC,[41],> 64 µg/mL
same,MIC,[42],64 µg/mL
same,MIC,[43],64 µg/mL
same,Selectivity Index,[44],1
C#CC1[C@H](NC(=O)/C(=N\OC(c2cc(=O)c(O)cn2O)C(C)C)c2csc(N)n2)C(=O)N1S(=O)(=O)O (stereo not given in full),MIC,[1],> 64 µg/mL
same,MIC,[3],> 64 µg/mL
same,MIC,[4],> 64 µg/mL
same,MIC,[5],> 64 µg/mL
same,MIC,[6],> 64 µg/mL
same,MIC,[8],> 64 µg/mL
same,MIC,[10],> 64 µg/mL
same,MIC,[11],> 64 µg/mL
same,MIC,[13],64 µg/mL
same,MIC,[14],64 µg/mL
same,Selectivity Index,[15],1
same,MIC,[16],> 64 µg/mL
same,MIC,[17],> 64 µg/mL
same,MIC,[19],> 64 µg/mL
same,MIC,[20],> 64 µg/mL
same,MIC,[22],> 64 µg/mL
same,MIC,[23],> 64 µg/mL
same,MIC,[25],> 64 µg/mL
same,MIC,[26],> 64 µg/mL
same,MIC,[28],> 64 µg/mL
same,MIC,[29],> 64 µg/mL
same,MIC,[31],> 64 µg/mL
same,MIC,[32],> 64 µg/mL
same,Selectivity Index,[33],1 - 2
same,MIC,[34],> 64 µg/mL
same,MIC,[35],> 64 µg/mL
same,Selectivity Index,[36],1 - 2
same,MIC,[37],64 µg/mL
same,MIC,[38],32 µg/mL
same,Selectivity Index,[39],2
same,MIC,[40],64 µg/mL
same,MIC,[41],64 µg/mL
same,Selectivity Index,[45],1
same,MIC,[42],> 64 µg/mL
same,MIC,[43],> 64 µg/mL
same,Selectivity Index,[44],1 - 2
